According to ChEMBL document CHEMBL2150941, “Cytotoxic iridoids from the roots of Patrinia scabra” (J Nat Prod, 2012):

Key:
[1] = tested on: HeLa; assay: Cytotoxicity against human HeLa cells after 48 hrs by MTT assay; assay type: functional, cell-based
How it was run: (§1)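 Cells kept in DMEM with 10% FBS, penicillin and streptomycin at 37 °C, 5% CO2. Seeded at 2 × 10^4 cells/well, allowed to adhere for 24 h, then exposed for 48 h to graded compound concentrations […], with 5-fluorouracil as positive control. MTT (5 mg/mL stock) added for 4 h at 37 °C, formazan dissolved in DMSO, read at 570 nm. IC50 is the mean of three independent experiments run in duplicate.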

[2] = Cytotoxicity against human MNK45 cells after 48 hrs by MTT assay; assay type: functional, cell-based; details: MNK45, 48 h; how it was run: as §1

**Q.** With `C[C@H]1C(=O)OC[C@H]2[C@@H]1CC[C@@]2(C)O[C@@H]1O[C@H](CO)[C@@H](O)[C@H](O)[C@H]1O` [PATRIRIDOSIDE E] as the compound, how does the IC50 [1] read?
**A.** > 50 µM

**Q.** What about the IC50 [2] of the same compound?
**A.** > 50 µM

**Q.** Which IC50 [1] does the source give for `COC(=O)C1=CO[C@@H](O[C@@H]2O[C@H](CO)[C@@H](O)[C@H](O)[C@H]2O)[C@@H]2[C@H](C)O[C@H](O)C[C@H]12` here?
**A.** > 50 µM

**Q.** What about the IC50 [2] of the same compound?
**A.** > 50 µM

**Q.** With `C[C@@H]1C(=O)OC[C@H]2[C@@H]1C[C@H](O)[C@@]2(C)O` [ISOPATRISCABROL] as the compound, how does the IC50 [1] read?
**A.** 24.5 µM

**Q.** And the IC50 [2]?
**A.** > 50 µM

**Q.** Which results are given for `O=c1[nH]cc(F)c(=O)[nH]1` [FLUOROURACIL]?
**A.** IC50 [1]: 9.5 µM; IC50 [2]: 12 µM

**Q.** Which IC50 [1] does the source give for `C=C1CO[C@]2(CO[C@@H]3O[C@H](CO[C@@H]4OC[C@](O)(CO)[C@H]4O)[C@@H](O)[C@H](O)[C@H]3O)C(C)=CC[C@H]12` [PATRIRIDOSIDE H] here?
**A.** > 50 µM

**Q.** And the IC50 [2]?
**A.** 9.4 µM

**Q.** Which results are given for `C[C@H]1C(=O)OC[C@H]2[C@@H]1C[C@H](O)[C@@]2(C)O` [PATRISCABROL]?
**A.** IC50 [1]: > 50 µM; IC50 [2]: > 50 µM

**Q.** Which results are given for `CC1=CC[C@@H]2[C@H](C)CO[C@]12CO[C@@H]1O[C@H](CO[C@@H]2OC[C@](O)(CO)[C@H]2O)[C@@H](O)[C@H](O)[C@H]1O` [PATRIRIDOSIDE I]?
**A.** IC50 [1]: > 50 µM; IC50 [2]: 30.9 µM

**Q.** With `C[C@@H]1[C@H]2OC[C@@H]3[C@@H]1C[C@H](O)[C@@]3(C)O2` as the compound, how does the IC50 [1] read?
**A.** > 50 µM

**Q.** What about the IC50 [2] of the same compound?
**A.** > 50 µM

**Q.** With `COC(=O)C1=CO[C@@H](O[C@@H]2O[C@H](CO)[C@@H](O)[C@H](O)[C@H]2O)[C@@H]2[C@H](C)O[C@@H](O)C[C@H]12` [MORRONISIDE] as the compound, how does the IC50 [1] read?
**A.** > 50 µM

**Q.** And the IC50 [2]?
**A.** > 50 µM

**Q.** With `COC(=O)C1=CO[C@@H](O[C@@H]2O[C@H](CO)[C@@H](O)[C@H](O)[C@H]2O)[C@@H]2[C@H](C)O[C@@H](OC)C[C@H]12` as the compound, how does the IC50 [1] read?
**A.** > 50 µM

**Q.** And the IC50 [2]?
**A.** > 50 µM

**Q.** What does the source list for `COC(=O)C1=CO[C@@H](O[C@@H]2O[C@H](CO)[C@@H](O)[C@H](O)[C@H]2O)[C@@H]2[C@H](C)O[C@H](OC)C[C@H]12`?
**A.** IC50 [1]: > 50 µM; IC50 [2]: > 50 µM

**Q.** For `C=C[C@H]1[C@H](O[C@@H]2O[C@H](CO)[C@@H](O)[C@H](O)[C@H]2O)OC=C2C(=O)OCC[C@H]21` [SWEROSIDE], which IC50 [1] is on record?
**A.** > 50 µM

**Q.** And the IC50 [2]?
**A.** 11.2 µM

**Q.** Which results are given for `C[C@@H]1C[C@@H]2OC=C(C=O)[C@@H]2[C@@H]1CO[C@@H]1O[C@H](CO)[C@@H](O)[C@H](O)[C@H]1O` [PATRIRIDOSIDE D]?
**A.** IC50 [1]: > 50 µM; IC50 [2]: 15.6 µM

**Q.** Which results are given for `C[C@H]1C(=O)OC[C@H]2[C@@H]1CC[C@@]2(C)O` [SCABROL A]?
**A.** IC50 [1]: > 50 µM; IC50 [2]: > 50 µM

**Q.** Which IC50 [1] does the source give for `C[C@H]1[C@H]2OC[C@@H]3[C@@H]1C[C@H](O)[C@@]3(C)O2` here?
**A.** > 50 µM

**Q.** What about the IC50 [2] of the same compound?
**A.** > 50 µM

**Q.** Which results are given for `C=C1CO[C@]2(CO[C@@H]3O[C@H](CO)[C@@H](O)[C@H](O)[C@H]3O)C(C)=CC[C@H]12` [PATRIRIDOSIDE G]?
**A.** IC50 [1]: > 50 µM; IC50 [2]: 8.7 µM

**Q.** For `C[C@H]1C(=O)OC[C@H]2[C@@H]1C[C@H](O[C@@H]1O[C@H](CO)[C@@H](O)[C@H](O)[C@H]1O)[C@@]2(C)O` [PATRISCABROSIDE I], which IC50 [1] is on record?
**A.** > 50 µM

**Q.** What about the IC50 [2] of the same compound?
**A.** > 50 µM

**Q.** Which results are given for `C=C1COC(=O)[C@H]2[C@@H]1C[C@H](O)[C@@]2(C)O` [JATAMANIN A]?
**A.** IC50 [1]: > 50 µM; IC50 [2]: > 50 µM

**Q.** Which IC50 [1] does the source give for `C[C@H]1[C@H]2C[C@H](O)[C@@](C)(O[C@@H]3O[C@H](CO)[C@@H](O)[C@H](O)[C@H]3O)[C@H]2CO[C@@H]1O` [PATRIRIDOSIDE F] here?
**A.** > 50 µM

**Q.** What about the IC50 [2] of the same compound?
**A.** > 50 µM

**Q.** For `C=C(CO)[C@H]1C[C@H](OC(=O)CC(C)C)[C@@](C)(O)[C@H]1CO[C@@H]1O[C@H](CO)[C@@H](O)[C@H](O)[C@H]1O` [PATRINIOSIDE], which IC50 [1] is on record?
**A.** > 50 µM

**Q.** And the IC50 [2]?
**A.** 23.8 µM
